# High-throughput results as filed in PubChem.
# M1 PAM parental – counter-screen for M1 PAMs: effect in parental CHO-K1 cells | hit rate 0.02% among 360,000 | activation, % at 3 µM | ATP EC20, Fluo-8 calcium fluorescence; 0% at ATP EC20, 100% at ATP max;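 active = activation above the run cutoff, the mean activation of all test compounds plus 3 SD, cut at about 40% in these data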;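 also: peak over basal fluorescence ratio in a 140 s read after ATP addition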
# CHO-K1 Ca antag – nonselective inhibitor or artifact in parental CHO-K1 cells; hit rate 0.6% among 360,000; inhibition, % at 3 µM; ATP-induced calcium, Fluo-8 fluorescence;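 active = inhibition above a per-plate cutoff, the plate's mean sample inhibition plus 3 SD, cut at about 24% in these data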;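 also: 0% = DMSO plus EC80 ATP and 100% = DMSO alone without ATP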
# OX1R antag-1 – human HCRTR1 antagonism; O43613; CHO/OX1R cells, Fluo-8 calcium fluorescence, orexin A; inhibition, % at 5 µM; hit rate 0.43% among 330,000;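 active = inhibition above its plate's threshold, mean inhibition of all tested compounds on the plate plus 3 SD, cut at about 37% in these data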;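 also: 0% = orexin A challenge wells and 100% = SB-334867-A antagonist wells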
# Target sequence (O43613 whole entry, looked up): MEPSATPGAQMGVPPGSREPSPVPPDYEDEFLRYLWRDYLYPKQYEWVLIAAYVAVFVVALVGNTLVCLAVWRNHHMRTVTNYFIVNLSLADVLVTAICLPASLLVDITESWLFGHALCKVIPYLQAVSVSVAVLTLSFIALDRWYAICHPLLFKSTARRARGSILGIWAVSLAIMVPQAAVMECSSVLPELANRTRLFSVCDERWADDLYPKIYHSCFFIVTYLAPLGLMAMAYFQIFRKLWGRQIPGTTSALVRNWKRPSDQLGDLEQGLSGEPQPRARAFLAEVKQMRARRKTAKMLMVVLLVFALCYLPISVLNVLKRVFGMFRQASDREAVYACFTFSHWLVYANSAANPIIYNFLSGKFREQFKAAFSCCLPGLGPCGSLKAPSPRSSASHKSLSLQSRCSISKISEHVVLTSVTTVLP
# OX1R antag-2 – OX1R (human) antagonism. OX1R-expressing cells, FRET antagonist read-out. inhibition, % at 6.6 µM. hit rate 1.8% among 330,000; in the data active = inhibition mostly above about 38%, no sharp cut-off; inactive = mostly below about 40%;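 also: 0% = agonist challenge alone and 100% = reference antagonist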
# M1 ag parental – counter-screen for M1 agonists: effect in parental CHO-K1 cells. Fluo-8 calcium fluorescence; scaled to maximal ATP response, vehicle zero. activation, % at 3 µM. hit rate 0.48% among 360,000; in the data active = activation above about 15%;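 also: untransfected CHO-K1 host cells lacking M1 receptor as counterscreen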
# CHO parental Ca – counter-screen for OX1R antagonists: effect in parental CHO cells; parental CHO-K1, ATP-induced calcium, Fluo-8 fluorescence; inhibition, % at 5.6 µM; hit rate 0.63% among 330,000; AID 463079;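 active = inhibition above that plate's mean sample inhibition plus 3 SD, cut at about 26% in these data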;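 also: 0% = ATP-challenged DMSO wells and 100% = DMSO wells without ATP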
#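 Test system: parental CHO cells; detection: calcium-sensitive Fluo-8 fluorescence; evaluation: percent inhibition of calcium signal; also added: ATP as calcium-mobilizing challenge; repeats: one well per compound; control set: ATP-challenged DMSO wells low, unchallenged DMSO wells high; compound: single nominal dose of 5.6 µM per compound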
# An asterisk follows results filed as active; . = no result shown. Compounds with a hit are over-represented: about 2.9% of the library has one in this group of screens.
SMILES,M1 PAM parental,CHO-K1 Ca antag,OX1R antag-1,OX1R antag-2,M1 ag parental,CHO parental Ca
COc1ccc(NC(=O)CN(C)C(=O)CCNS(=O)(=O)c2ccc(Br)cc2)cc1,4,-7,-33,5,1,-16
O=S(=O)(NCCOCCNS(=O)(=O)c1ccccc1)c1ccccc1,2,-7,-5,8,1,-10
O=C(O)c1cccc2c1C(=O)c1ccc(Cl)cc1S2(=O)=O,11,-7,0,39*,0,-6
CCC(C)Sc1cccc(-c2nc3ccc(C)cn3c2NCc2ccccc2)c1 (stereo unspecified),-10,-1,61*,44,2,49*
Cc1onc(-c2ccccc2Cl)c1C(=O)Nc1ccc(-c2cn3cccnc3n2)cc1,12,-1,5,46*,5,-8
COc1cc(C2NC(=O)c3ccccc3O2)ccc1OC(C)C (stereo unspecified),-10,25*,3,4,-1,-4
CC(C)CN1C(=O)c2ccc(C(=O)Nc3nccs3)cc2C1=O,-7,21,-21,14,0,-8
O=S(=O)(CCc1nc2ccccc2o1)c1ccc2ccccc2c1,18,-1,2,45*,1,-12
O=C(Nc1ccc2c(c1)OCCO2)c1cc2ccccc2o1,-8,10,-1,37,0,3
C[C@H](O)CC(=O)O,24,-11,1,11,1,-6
Cc1ccc(S(=O)(=O)CC(c2ccccc2)N2CCCCC2)cc1 (stereo unspecified),-16,27*,-21,8,-1,-4
O=C1N=c2ccccc2=C1c1sc(=O)[nH]c1O,7,-1,3,36,0,-18
Cc1ccc(/C=C/c2nc3ccccc3c(=O)n2CCc2ccccc2)cc1,-15,26*,-23,8,0,-17
O=C1/C(=C\c2ccc(Br)o2)SC(=Nc2ccccc2)N1c1ccccc1,17,-19,-16,62*,0,-15
CC(NC(=O)CN(c1cccc(C(F)(F)F)c1)S(=O)(=O)c1ccc(Cl)c([N+](=O)[O-])c1)c1ccccc1 (stereo unspecified),0,3,22,4,2,36*
Cc1cc(C)n2nc(S(=O)(=O)N(C)Cc3ccccc3)nc2n1,5,0,-5,7,0,-7
O=C(Nc1ccc2ccccc2n1)c1ccccc1Cl,1,-10,-19,22,1,-11
O=C(CN(C(=O)CNC(=O)c1cccs1)c1ccccc1F)NC1CCCC1,9,-18,-6,5,3,-7
CC1(C)C(=O)Nc2ccccc2N1C(=O)COC(=O)CSc1ccc(Cl)cc1,-5,-10,-22,3,2,-26
Cc1[nH]c2ccccc2c1/C=N/Nc1ccc([N+](=O)[O-])cc1,0,34*,53*,17,21*,57*
CCOC(=O)C1CCCN(C(=O)C2c3ccccc3Oc3ccccc32)C1 (stereo unspecified),8,6,22,45*,20*,22
Cc1ccc([C@@H]2CC=C(C(=O)O)[C@H](c3ccc(Br)cc3)N2S(=O)(=O)c2ccccc2C)cc1,-5,-1,25,39*,-1,-3
CCc1cc2ccc(C)cc2nc1SCC(=O)NNC(=O)c1ccco1,27,-2,-27,12,4,-13
CS(=O)(=O)c1nc(-c2ccc(Br)cc2)cc(-c2ccccc2)c1C#N,-1,-5,15,1,0,13
CC(=O)Nc1ccc(S(=O)(=O)Nc2cccc3[nH]ncc23)cc1,-17,31*,-6,10,13,4
SMILES,M1 PAM parental,CHO-K1 Ca antag,OX1R antag-1,OX1R antag-2,M1 ag parental,CHO parental Ca
CCc1sc(C(=O)N2CCN(C(=O)c3ccccc3)CC2)cc1C,9,-10,6,3,0,-18
O=C(CSc1cccc[n+]1[O-])c1cc2ccccc2o1,-5,3,-2,72*,0,0
CCc1cc2cc(C)ccc2nc1SCC(=O)NNC(=O)c1ccco1,-16,1,-19,48*,-1,-14
O=C(Nc1ccc2nccnc2c1)Nc1ccccc1Cl,10,-16,-30,20,4,-15
CC(C)CN(C(=O)CCC(=O)OCC(=O)N(C)c1ccccc1)c1c(N)n(CC(C)C)c(=O)[nH]c1=O,-12,14,-2,17,0,6
CCCCn1c(N)c(N(CCC(C)C)C(=O)c2c(CC)noc2C)c(=O)[nH]c1=O,24,-13,.,.,1,.
Cc1cc(C(C)(C)C)oc1C(=O)N(CC(=O)NC1CCCC1)Cc1ccccc1Cl,20,-1,105*,89*,5,25
O=[N+]([O-])c1cc(Br)c(Nc2ccccc2)c([N+](=O)[O-])c1,-9,12,17,50*,-1,16
CC(/C=N/NC(=O)Cn1cnc2ccccc21)=C\c1ccccc1,-9,27*,-6,8,0,-16
Nc1ccc2nc(CCc3ccccc3)[nH]c2c1,9,-4,-8,21,3,-12
COc1ccc2c(c1)CCc1cc(C(=O)N3CCN(c4ccc(N5CCOCC5)nn4)CC3)sc1-2,-10,31*,-32,20,1,-13
COc1ccc(-n2nc3cc(N)c(Br)cc3n2)cc1,14,1,-16,43*,1,-6
Cc1c(C(=O)O)c(O)cc2c1C(=O)c1c(O)c([C@@H]3O[C@H](CO)[C@@H](O)[C@H](O)[C@H]3O)c(O)c(O)c1C2=O,2,-10,-9,71*,1,11
CC(CC(=O)NNC(=O)c1cccc(Cl)c1)c1ccccc1 (stereo unspecified),-9,-4,-10,12,1,-13
Nc1nc(N)c(N=O)c(OCC2CCCCC2)n1,12,-1,-22,40*,0,-21
O=C(O)CCCNc1cc(N2CCC3(CC2)OCCO3)c2noc3c2c1C(=O)c1ccccc1-3,.,.,0,65*,.,-11
CC(OC(=O)CNC(=O)c1ccc(Br)cc1)C(=O)NC1CCCCC1C (stereo unspecified),9,-3,-3,-5,3,-12
Cc1cc2[nH]c(=O)c(=O)[nH]c2cc1S(=O)(=O)N1CCN(c2ccccc2)CC1,33,-15,-5,1,1,-5
COc1cccc([C@@H]2CC=C(C(=O)O)[C@H](c3cccc(Cl)c3)N2S(=O)(=O)c2ccc(C)cc2)c1,3,-4,9,69*,0,-17
COc1cccc(NC(=O)COC(=O)c2c(C)nn(-c3ccccc3)c2C)c1,5,-19,3,7,1,-22
Cc1cc(C)cc(SCc2noc(C(=O)NCCCN3CCOCC3)c2C(=O)NCCCN2CCOCC2)c1,-2,3,-23,6,0,-16
C[C@H](NC(=O)C1(c2ccccc2)CCN(C(=O)OC(C)(C)C)CC1)C(=O)N[C@@H](C(=O)O)c1ccccc1,8,5,1,13,0,-8
CCn1ccnc1CN1CCc2c([nH]c3ccccc23)C1C(C)(C)C (stereo unspecified),15,12,-27,20,23*,-9
